From ChEMBL document CHEMBL1949497, “Synthesis and antihormonal properties of novel 11β-benzoxazole-substituted steroids” (Bioorg Med Chem Lett, 2012)

What was measured:
[1] = tested on: T47D; assay: Selectivity ratio of IC50 for progesterone receptor in human T47D cells to IC50 for glucocorticoid receptor in human A549 cells; type: cell-based
In short: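 Ratio calculated by dividing the IC50 from the T47D alkaline phosphatase assay by the IC50 from the A549 cell-based functional assay, with both measured in this work. It serves as an index of how well PR and GR antagonism are separated. Mifepristone was run alongside as the reference compound.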

[2] = target: T1, Progesterone receptor (Homo sapiens, UniProt P06401); assay: Antagonist activity at progesterone receptor in human T47D cells assessed as inhibition of progesterone-induced alkaline phosphatase activity after 24 hrs by luminescence based assay; type: functional, cell-based
T1 sequence (P06401 whole entry): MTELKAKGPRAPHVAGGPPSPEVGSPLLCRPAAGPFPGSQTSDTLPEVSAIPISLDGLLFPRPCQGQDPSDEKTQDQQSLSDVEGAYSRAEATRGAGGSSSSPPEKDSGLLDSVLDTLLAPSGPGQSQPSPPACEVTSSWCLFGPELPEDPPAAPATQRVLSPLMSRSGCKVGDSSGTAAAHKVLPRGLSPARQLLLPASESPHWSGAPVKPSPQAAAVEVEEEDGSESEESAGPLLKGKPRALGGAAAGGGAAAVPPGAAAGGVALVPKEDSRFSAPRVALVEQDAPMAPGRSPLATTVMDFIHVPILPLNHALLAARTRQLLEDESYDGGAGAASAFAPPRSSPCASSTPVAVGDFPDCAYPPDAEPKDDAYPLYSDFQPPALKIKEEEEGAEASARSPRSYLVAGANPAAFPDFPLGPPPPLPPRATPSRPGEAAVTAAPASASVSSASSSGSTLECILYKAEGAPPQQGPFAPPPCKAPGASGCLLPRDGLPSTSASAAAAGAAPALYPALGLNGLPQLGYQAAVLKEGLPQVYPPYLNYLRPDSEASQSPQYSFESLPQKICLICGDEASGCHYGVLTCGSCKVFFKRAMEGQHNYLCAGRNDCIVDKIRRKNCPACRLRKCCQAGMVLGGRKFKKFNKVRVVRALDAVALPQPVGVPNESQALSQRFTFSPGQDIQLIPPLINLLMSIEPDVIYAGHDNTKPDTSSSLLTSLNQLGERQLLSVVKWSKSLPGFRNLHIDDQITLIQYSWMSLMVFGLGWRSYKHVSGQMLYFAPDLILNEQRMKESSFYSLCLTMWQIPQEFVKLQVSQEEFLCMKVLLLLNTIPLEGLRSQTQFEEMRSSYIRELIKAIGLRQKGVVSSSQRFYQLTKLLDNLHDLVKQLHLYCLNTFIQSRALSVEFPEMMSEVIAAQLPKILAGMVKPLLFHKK

[3] = target: T2, Glucocorticoid receptor (Homo sapiens, UniProt P04150); assay: Antagonist activity at glucocorticoid receptor in human A549 cells assessed as inhibition of dexamethasone-induced transcription at GRE after 24 hrs by luciferase reporter gene assay; type: functional, cell-based
T2 sequence (P04150 whole entry): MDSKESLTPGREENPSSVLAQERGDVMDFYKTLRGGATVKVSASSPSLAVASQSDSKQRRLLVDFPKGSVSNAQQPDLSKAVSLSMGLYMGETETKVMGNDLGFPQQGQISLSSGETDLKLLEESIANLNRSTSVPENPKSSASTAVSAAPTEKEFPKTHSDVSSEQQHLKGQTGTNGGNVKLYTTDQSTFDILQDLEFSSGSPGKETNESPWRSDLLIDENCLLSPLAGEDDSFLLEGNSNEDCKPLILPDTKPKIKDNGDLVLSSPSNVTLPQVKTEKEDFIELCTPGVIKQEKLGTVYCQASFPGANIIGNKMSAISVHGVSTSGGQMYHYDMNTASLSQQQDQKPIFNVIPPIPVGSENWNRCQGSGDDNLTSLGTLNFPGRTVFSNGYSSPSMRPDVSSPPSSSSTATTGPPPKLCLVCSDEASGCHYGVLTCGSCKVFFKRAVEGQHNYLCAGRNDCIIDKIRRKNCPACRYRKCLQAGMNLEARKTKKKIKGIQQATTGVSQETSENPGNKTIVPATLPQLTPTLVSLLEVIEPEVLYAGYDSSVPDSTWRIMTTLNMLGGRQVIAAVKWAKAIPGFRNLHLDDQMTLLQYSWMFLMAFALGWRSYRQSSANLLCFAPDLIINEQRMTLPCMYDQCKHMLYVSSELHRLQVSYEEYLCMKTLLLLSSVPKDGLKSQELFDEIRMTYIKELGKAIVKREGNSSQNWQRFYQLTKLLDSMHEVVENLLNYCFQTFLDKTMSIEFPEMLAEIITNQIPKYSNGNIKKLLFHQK

| Compound | Ratio IC50 [1] | IC50 [2] [nM] | IC50 [3] [nM] |
| --- | --- | --- | --- |
| CC#C[C@]1(O)CC[C@H]2[C@@H]3CCC4=CC(=O)CCC4=C3[C@@H](c3ccc4oc(C(F)(F)F)nc4c3)C[C@@]21C | 1.4 | 85 | 61 |
| CC#C[C@]1(O)CC[C@H]2[C@@H]3CCC4=CC(=O)CCC4=C3[C@@H](c3ccc4oc(CC)nc4c3)C[C@@]21C | 5 | 65 | 13 |
| CC#C[C@]1(NC=O)CC[C@H]2[C@@H]3CCC4=CC(=O)CCC4=C3[C@@H](c3ccc4oc(C(F)(F)F)nc4c3)C[C@@]21C | 0.3 | 46 | 142 |
| CC#C[C@]1(O)CC[C@H]2[C@@H]3CCC4=CC(=O)CCC4=C3[C@@H](c3ccc4ocnc4c3)C[C@@]21C | 2.2 | 101 | 45 |
| CC#C[C@]1(O)CC[C@H]2[C@@H]3CCC4=CC(=O)CCC4=C3[C@@H](c3ccc4oc(C)nc4c3)C[C@@]21C | 1.5 | 35 | 23 |
| CC#C[C@]1(NC=O)CC[C@H]2[C@@H]3CCC4=CC(=O)CCC4=C3[C@@H](c3ccc4ocnc4c3)C[C@@]21C | 0.7 | 41 | 60 |
| CC#C[C@]1(O)CC[C@H]2[C@@H]3CCC4=CC(=O)CCC4=C3[C@@H](c3ccc(N(C)C)cc3)C[C@@]21C | 0.9 | – | – |
